# Source: PubChem (several laboratories)
# UBC13 polyUb: blocks human UBC13 polyubiquitin chain formation; P61088; TR-FRET; inhibition, % at 20 µM; hit rate 0.47% among 330,000; AID 485273; in the data active means inhibition above about 45%, passing the limit was not always enough; inconclusive means no clear call, values can overlap the other calls
# M18AAP inhibitor: blocks P. falciparum M18 aspartyl aminopeptidase. recombinant PfM18AAP, H-Glu-NHMec fluorogenic cleavage. inhibition, % at 7.35 µM. hit rate 1.2% among 290,000. AID 1822;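 active means inhibition above the campaign mean inhibition over all tested compounds plus 3 SD, cut at about 28% in these data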;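 further: 0% = plate median of test compound wells and 100% = 2 mM ZnCl2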
# ZTA DNA inh: counter-screen for EBNA-1 inhibitors: inhibitors of Epstein-Barr virus ZTA; P03206; ZTA-DNA binding, fluorescence polarization; inhibition, % at 11 µM; hit rate 0.15% among 320,000; in the data active means inhibition above about 33%
# Apaf-1 inh: blocks human Apaf-1 apoptosome activity; reconstituted apoptosome caspase-3 activity, DEVD-Rh110 fluorescence; inhibition, % at 20 µM; O14727; AID 489030; hit rate 0.71% among 330,000; active means inhibition of at least 40% at 20 µM;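 further: plate controls were DMSO wells for no effect and DEVD-CHO caspase inhibitor wells for full effect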
# Target sequence (O14727 whole entry, looked up): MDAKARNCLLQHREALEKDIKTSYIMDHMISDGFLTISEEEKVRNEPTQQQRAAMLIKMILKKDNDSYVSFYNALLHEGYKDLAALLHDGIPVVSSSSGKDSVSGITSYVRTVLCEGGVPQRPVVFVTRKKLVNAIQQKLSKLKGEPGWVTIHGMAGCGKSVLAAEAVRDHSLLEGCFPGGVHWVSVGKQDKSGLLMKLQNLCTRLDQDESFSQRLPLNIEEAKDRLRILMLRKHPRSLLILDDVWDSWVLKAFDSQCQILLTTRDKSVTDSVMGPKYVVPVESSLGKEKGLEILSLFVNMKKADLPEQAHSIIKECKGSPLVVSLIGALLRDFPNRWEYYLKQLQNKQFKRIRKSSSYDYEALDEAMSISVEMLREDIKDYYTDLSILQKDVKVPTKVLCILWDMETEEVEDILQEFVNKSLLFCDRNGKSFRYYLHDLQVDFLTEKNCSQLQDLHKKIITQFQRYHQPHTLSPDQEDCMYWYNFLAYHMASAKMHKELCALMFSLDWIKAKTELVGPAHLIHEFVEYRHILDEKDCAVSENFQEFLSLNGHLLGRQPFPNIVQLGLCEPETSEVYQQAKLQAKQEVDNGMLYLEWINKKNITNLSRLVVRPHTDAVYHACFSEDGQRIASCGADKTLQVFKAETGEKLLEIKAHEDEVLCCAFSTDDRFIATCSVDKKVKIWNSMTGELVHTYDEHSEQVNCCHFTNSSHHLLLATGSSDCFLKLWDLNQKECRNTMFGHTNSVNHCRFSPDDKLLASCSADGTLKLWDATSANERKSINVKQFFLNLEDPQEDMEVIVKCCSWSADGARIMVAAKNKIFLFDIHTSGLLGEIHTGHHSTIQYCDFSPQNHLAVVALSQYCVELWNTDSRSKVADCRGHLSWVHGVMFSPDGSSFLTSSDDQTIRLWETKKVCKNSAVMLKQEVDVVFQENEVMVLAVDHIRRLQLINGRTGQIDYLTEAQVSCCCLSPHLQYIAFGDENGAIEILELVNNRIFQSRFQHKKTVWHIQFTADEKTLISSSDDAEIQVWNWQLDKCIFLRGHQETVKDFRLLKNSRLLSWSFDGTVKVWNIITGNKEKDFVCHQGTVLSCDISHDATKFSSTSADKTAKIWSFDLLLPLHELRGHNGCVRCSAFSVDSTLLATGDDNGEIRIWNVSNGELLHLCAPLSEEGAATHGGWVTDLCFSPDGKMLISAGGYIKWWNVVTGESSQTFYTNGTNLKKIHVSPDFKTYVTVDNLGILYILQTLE
#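 Material: biochemical Apaf-1 apoptosome reconstitution. Medium: Hepes buffer, pH 7.5. Also added: cytochrome c activation, bis-DEVD rhodamine 110 substrate. Timing: 30 min compound preincubation, 50 min activation, room temperature. Measured by: rhodamine 110 fluorescence at Ex 480/Em 540 nm.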
# PfG6PD inh: PfG6PD (Plasmodium falciparum) enzyme inhibition; inhibition, % at 20 µM; hit rate 0.78% among 350,000; PfGluPho enzyme, NADPH resazurin-diaphorase fluorescence;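 active means inhibition reaching at least a set limit at 20 µM in the primary screen, cut at about 59% in these data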;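 further: 0% = DMSO wells with substrate and 100% = DMSO wells lacking glucose-6-phosphate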
# EBNA-1 inhibitor: blocks EBNA-1 binding to DNA; hit rate 0.34% among 300,000; inhibition, % at 14.8 µM; EBNA-1 DNA binding, fluorescence polarization; in the data active means inhibition above about 28%
# Active calls of the source: *; i = inactive; ? = inconclusive; . = no result given; + = active, no number. Sampled rows, rich in hits. Any-hit rate of the full collection: about 2.9%.
SMILES,UBC13 polyUb,M18AAP inhibitor,ZTA DNA inh,Apaf-1 inh,PfG6PD inh,EBNA-1 inhibitor
COc1ccccc1/C=N/Nc1cc(C)nc2ccc(C)cc12,-6,-3,2,22,0,-3
CC(C)n1nnnc1SCC(=O)N1CCN(Cc2ccc3c(c2)OCCO3)CC1,-9,.,6,3,-5,.
CCN(CC)CCC#CC1(O)c2ccccc2-c2ccccc21,10,3,-16,-5,-23,-4
CC(=O)OCCNc1cc(Sc2nc3ccccc3[nH]2)c2nonc2c1[N+](=O)[O-],.,-62,5,.,65*,5
CN(C)c1ccc(NC(=O)CCn2c(=S)oc3ccccc32)cc1,-6,6,-16,3,39,-3
Cn1c(=O)cc(Nc2ccccc2)[nH]c1=O,0,0,-4,3,-2,0
CCN(CC)CCNC(=O)c1ccc(N2CCCCC2)c(NS(=O)(=O)c2ccc(C)cc2)c1,27,-4,-11,14,-7,4
CCc1nn(C(CC)C(=O)NCC(C)c2ccccc2)c(=O)c2cc3occc3n12 (stereo unspecified),9,0,.,8,8,.
O=C1CCS/C(=N\N=C\c2ccc(Cl)cc2Cl)N1,6,24,12,-12,1,4
c1csc(Cc2nn3c(-c4ccncc4)nnc3s2)c1,-4,7,-1,78*,1,1
COc1ccc2[nH]c3c(=O)n(/N=C/c4ccc(OC)c(CN5CCCC5)c4)c(C)nc3c2c1,12,-13,0,43*,58,2
O=C(Nc1ccc(Cl)cc1Cl)c1cccc(N2C(=O)C=CC2=O)c1,0,.,-6,8,113*,-1
O=C(CCS(=O)(=O)Cc1ccccc1)Nc1ncc([N+](=O)[O-])s1,-2,9,4,2,-17,0
O=C(CSc1nnc(-c2ccc(OC(F)F)cc2)o1)NCc1cccs1,8,-1,78*,5,2,147*
C=CC[C@@H](Cc1ccc(F)cc1)C(=O)OC[C@H]1CCCN1C(=O)[C@H](CC=C)CC(=O)N[C@H](CO)Cc1ccccc1,-1,.,.,31,4,.
COc1ccc(N2CCN(Cc3nc4scc(-c5cccs5)c4c(=O)[nH]3)CC2)cc1,-3,4,-14,34,-5,-18
CC(=O)NNc1nc(-c2ccc(NC(C)=O)cc2)cs1,-1,31*,13,-19,6,-7
CCCCCCCCCCC(=O)Nc1cccnc1,9,-14,3,10,.,-2
C=CCOc1c(Br)cc(CNc2ccc(NC(=O)C(C)C)c(OC)c2)cc1OCC,2,4,-3,20,60*,8
Cc1nc(Cl)cc(N/N=C/c2ccc(O)cc2O)n1,-11,31*,6,-3,-12,-8
C=CCn1c(SCC(=O)c2ccc(O)c(O)c2)nnc1-c1cccc(Cl)c1,-27,.,-9,-2,-26,.
NS(=O)(=O)c1ccc(NC(=O)CSc2cn[nH]n2)cc1,3,15,-2,-4,-6,-3
COc1cccc(CN2CCc3[nH]c(=S)[nH]c(=O)c3C2)c1,2,30*,-22,-3,1,-12
C#CCOCCOCCOCCNc1nc(N2CCN(C(=O)C([C@@H](C)O)n3cc([C@@H](N)CCCCN)nn3)CC2)nc(N2CCN(C(=O)[C@H](CCCCN)n3cc([C@@H](N)[C@H](C)CC)nn3)CC2)n1 (stereo partly specified),104*,.,.,30,18,.
O=C(CNC(=O)c1cccc(F)c1)N/N=C/c1ccc(O)c([N+](=O)[O-])c1,-42,-4,2,-5,-6,4
SMILES,UBC13 polyUb,M18AAP inhibitor,ZTA DNA inh,Apaf-1 inh,PfG6PD inh,EBNA-1 inhibitor
COc1ccc2c(-c3ccc(S(N)(=O)=O)cc3)c(-c3ccc(S(C)(=O)=O)cc3)sc2c1,?,.,.,4,12,.
Cc1ccc(C2C(C#N)=C(N)SC(N)=C2C#N)c(C)c1,?,-2,-1,12,39,6
COc1ccc(OCC(=O)Nn2c(-c3ccc(OC)cc3)nc3ccccc3c2=O)cc1,7,5,-5,4,-15,-3
CCOC(=O)C1CCN(S(=O)(=O)c2ccc3c(c2)CC(=O)N3C)CC1,-10,-3,0,11,2,-3
O=C(/C=C/c1ccc(Br)cc1)c1ccco1,6,29*,-7,-8,19,-1
O=C(/C=C/c1ccc(NC(=O)c2ccccc2-c2ccccc2C(=O)O)cc1)c1ccccc1,-27,-13,41*,22,-22,3
N#CC1=C(N)C(C#N)(C#N)[C@H](c2ccoc2)[C@H]2CN(Cc3ccccc3)CC=C12,-19,16,9,59*,-3,-4
COc1ccc(C(C[N+](=O)[O-])C2(c3ccc(OC)c(OC)c3)C(=O)c3ccccc3C2=O)cc1 (stereo unspecified),.,35*,3,.,39,0
C[C@@H]1CCCCO[C@@H](CN(C)S(=O)(=O)c2cn(C)cn2)[C@@H](C)CN([C@H](C)CO)C(=O)c2cc(NC(=O)Nc3ccc(C(F)(F)F)cc3)ccc2O1,.,.,.,.,26,.
N#C/C(=C\c1ccco1)C(=O)Nn1cnnc1,-14,32*,-2,-23,-16,-8
CCN1CCN(Cc2ccc(NC(=O)c3cc(NC(=O)c4cnnc5ccccc45)cc(OC)c3)cc2C(F)(F)F)CC1,36,.,8,34,27,6
O=C1N=C(N2C=CC(=C3C=CNC=C3)C=C2)/C(=C/N=NC(=O)c2ccccc2O)S1,-145,29*,-23,2,4,-9
N#CCSc1nnc(COc2cccc3ccccc23)n1-c1ccccc1,3,-10,-1,12,12,2
O=[N+]([O-])c1ccc(-c2cn3nc(-c4ccccc4)c(-c4ccccc4)nc3n2)cc1,6,30*,-27,2,19,-2
O=C(NC1CCN(S(=O)(=O)c2ccc(Cl)c(F)c2)CC1)c1cccnc1,-8,-4,-7,4,-15,-19
O=C(NCC1OCCc2ccccc21)c1ccc(NC(=O)c2cccc(Br)c2)cc1 (stereo unspecified),4,0,-12,9,2,30*
O=[N+]([O-])c1ccc(Sc2cccc[n+]2[O-])c2nonc12,.,13,.,.,115*,.
Oc1c(Br)cc2oc3c(c2c1CNCc1ccccc1)CCCC3,6,31*,-6,19,-20,8
O=C(CCc1ccc(S(=O)(=O)N2CCOCC2)cc1)N/N=C/c1ccc(F)cc1F,5,-12,-13,10,0,-5
O=C(Nc1nnc(CSCc2ccc(Cl)cc2)s1)c1cccc([N+](=O)[O-])c1,1,-3,-3,2,52,-1
Cn1cc(Br)c(C(=O)n2cc(Br)cn2)n1,3,-6,-1,-8,26,4
CC(C)n1cc(/C=N\NC(=O)c2cc3c(ccc4ccccc43)o2)c2ccccc21,.,-6,.,.,5,.
COC(=O)CCC(=O)OC1(C)C(=O)C2=CN(Cc3ccc4c(c3)OCO4)C(c3ccc(OC)cc3)=CC2=C(Br)C1=O (stereo unspecified),-44,.,4,18,67*,-7
CCOC(=O)N1CCC(=NNc2nc3ccccc3s2)CC1,8,29*,-4,0,2,-16
COc1ccc(-c2ccc(C#N)c(SCC(=O)OCc3ccccc3)n2)cc1OC,?,4,-10,3,14,-5
Cc1ccsc1C=Nc1ccc(O)cc1,-18,12,38*,94*,84*,-2
CC(C(=O)Nc1ccc(C(=O)O)c(O)c1)N1C(=O)/C(=C\c2ccco2)SC1=S (stereo unspecified),-14,28*,27,7,5,2
COc1cc(OC)cc(-c2c(-c3cccs3)c3cc(-c4cnc(OC)nc4)ccc3n2C)c1,?,.,6,11,-1,.
